The values below come from ChEMBL document CHEMBL1914325, “Largazole and analogues with modified metal-binding motifs targeting histone deacetylases: synthesis and biological evaluation” (2011).

Activity calls are given as the source filed them. The calls are words filed in the database; no cut-off is given here.

Test [1] concerns the target T1, Protein deacetylase HDAC6 (Homo sapiens) (UniProt Q9UBN7).
T1 sequence (whole entry): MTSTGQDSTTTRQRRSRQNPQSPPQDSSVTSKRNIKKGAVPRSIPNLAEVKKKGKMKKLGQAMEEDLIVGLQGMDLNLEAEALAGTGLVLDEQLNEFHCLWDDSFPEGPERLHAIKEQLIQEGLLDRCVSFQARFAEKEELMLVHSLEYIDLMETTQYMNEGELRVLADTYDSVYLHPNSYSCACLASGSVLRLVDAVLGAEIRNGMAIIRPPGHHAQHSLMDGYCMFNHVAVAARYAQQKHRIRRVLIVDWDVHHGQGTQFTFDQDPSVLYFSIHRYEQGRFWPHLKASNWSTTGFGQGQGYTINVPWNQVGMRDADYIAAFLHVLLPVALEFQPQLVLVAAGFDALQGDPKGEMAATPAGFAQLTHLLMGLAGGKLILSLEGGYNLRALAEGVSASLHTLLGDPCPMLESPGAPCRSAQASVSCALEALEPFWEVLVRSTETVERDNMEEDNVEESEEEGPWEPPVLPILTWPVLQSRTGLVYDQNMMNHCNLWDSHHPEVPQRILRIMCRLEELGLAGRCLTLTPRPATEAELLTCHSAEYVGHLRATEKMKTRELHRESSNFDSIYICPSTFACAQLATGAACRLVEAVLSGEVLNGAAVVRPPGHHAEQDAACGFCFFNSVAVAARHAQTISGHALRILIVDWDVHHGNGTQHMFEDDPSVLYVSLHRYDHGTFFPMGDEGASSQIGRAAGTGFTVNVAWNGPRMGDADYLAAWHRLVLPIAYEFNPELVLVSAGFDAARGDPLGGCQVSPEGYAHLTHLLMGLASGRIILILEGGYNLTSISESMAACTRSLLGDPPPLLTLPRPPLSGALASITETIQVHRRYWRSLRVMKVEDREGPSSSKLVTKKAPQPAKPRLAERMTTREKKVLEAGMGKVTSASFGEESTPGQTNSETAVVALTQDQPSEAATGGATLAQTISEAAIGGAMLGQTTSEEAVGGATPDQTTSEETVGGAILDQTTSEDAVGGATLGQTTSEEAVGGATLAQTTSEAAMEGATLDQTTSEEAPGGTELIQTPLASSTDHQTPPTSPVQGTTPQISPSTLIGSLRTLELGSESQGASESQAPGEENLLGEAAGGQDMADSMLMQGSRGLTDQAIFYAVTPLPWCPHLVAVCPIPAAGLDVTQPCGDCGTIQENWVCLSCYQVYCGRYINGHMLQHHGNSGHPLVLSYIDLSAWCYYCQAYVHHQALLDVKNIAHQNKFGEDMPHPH
As to the kind of experiment: Inhibition of recombinant HDAC6 at 1 uM after 1 hr by fluorimetric assay. The essentials:
(§1)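 Fluor de Lys fluorimetric deacetylase assay run per the kit protocol. Inhibitor, enzyme and substrate were incubated 1 h, then developer was added and incubated before reading. Recombinant HDAC1 or HDAC6 was tested at 1 µM inhibitor; HeLa nuclear extract served as the class 1/2 HDAC source. Analogue + substrate + developer was the signal control. Three experiments, each in triplicate; SD of triplicates.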

In test [2] the target is T1, Protein deacetylase HDAC6 (Homo sapiens). As to the kind of experiment: Inhibition of recombinant human HDAC6 after 1 hr by fluorimetric assay.
Test [3] has the same target. Put plainly: Inhibition of HDAC6 in human HCT116 cells assessed as increase in alpha tubulin acetylation at 0.01 to 1 uM after 24 hrs by Western blot analysis. Particulars: HCT-116. The class given is cell-based. The gist of the method: (§2)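 HCT116 cells treated 24 h with 10 nM, 100 nM or 1 µM compound, with DMSO as vehicle control. Acetylation of histone or α-tubulin was measured by Western blot of whole-cell lysates, detected with infrared dye-conjugated secondary antibodies and infrared scanning.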

The subject of test [4] is HCT-116. Put plainly: Growth inhibition of human HCT116 cells at 5 uM after 96 hrs by MTS assay. The class given is functional, cell-based. The essentials: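 HCT116 cells seeded at 3 × 10^4 cells/well in quadruplicate and left to attach overnight. Medium was replaced with fresh medium containing compound at 10 nM, 100 nM, 1 µM or 5 µM, then incubated 96 h at 37 °C in 5% CO2. MTS reagent was added for 1.5 h at 37 °C and absorbance read at 490 nm.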

The target of test [5] is Histone deacetylase 1 (Homo sapiens) (UniProt Q13547). As to the kind of experiment: Inhibition of HDAC1 in human HCT116 cells assessed as increase in histone H3 acetylation at 10 nM after 24 hrs by Western blot analysis. The class given is cell-based. To be noted: HCT-116. The gist of the method:
as §2

Test [6] shares this target. As to the kind of experiment: Inhibition of recombinant HDAC1 at 1 uM after 1 hr by fluorimetric assay. The gist of the method:
as §1

For test [7] the target is unchanged. Put plainly: Inhibition of HDAC1 from human HeLa nuclear extract after 1 hr by fluorimetric assay. The essentials: as §1
Test [8] has the same target. Put plainly: Inhibition of HDAC1 in human HCT116 cells assessed as increase in histone H3 acetylation at 1 uM after 24 hrs by Western blot analysis. The test is classed as cell-based. Particulars: HCT-116. The essentials:
as §2

For test [9], the system named is HCT-116. Put plainly: Growth inhibition of human HCT116 cells after 96 hrs by MTS assay. The class given is functional. Particulars: HCT-116, 96 h. The essentials:
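HCT116 cells seeded at 3 × 10^4 cells/well in quadruplicate and allowed to attach overnight. Medium then replaced with fresh medium containing compound (10 nM, 100 nM, 1 µM, 5 µM). Cells incubated 96 h at 37 °C, 5% CO2. MTS reagent (CellTiter 96 One Solution) added for 1.5 h at 37 °C, then absorbance read at 490 nm. GI50 estimated from the growth curves.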

Test [10] addresses Histone deacetylase 1 (Homo sapiens) (UniProt Q13547). Particulars: HCT-116, 100 nM.

Sequence of Histone deacetylase 1 (Homo sapiens) (Q13547 whole entry): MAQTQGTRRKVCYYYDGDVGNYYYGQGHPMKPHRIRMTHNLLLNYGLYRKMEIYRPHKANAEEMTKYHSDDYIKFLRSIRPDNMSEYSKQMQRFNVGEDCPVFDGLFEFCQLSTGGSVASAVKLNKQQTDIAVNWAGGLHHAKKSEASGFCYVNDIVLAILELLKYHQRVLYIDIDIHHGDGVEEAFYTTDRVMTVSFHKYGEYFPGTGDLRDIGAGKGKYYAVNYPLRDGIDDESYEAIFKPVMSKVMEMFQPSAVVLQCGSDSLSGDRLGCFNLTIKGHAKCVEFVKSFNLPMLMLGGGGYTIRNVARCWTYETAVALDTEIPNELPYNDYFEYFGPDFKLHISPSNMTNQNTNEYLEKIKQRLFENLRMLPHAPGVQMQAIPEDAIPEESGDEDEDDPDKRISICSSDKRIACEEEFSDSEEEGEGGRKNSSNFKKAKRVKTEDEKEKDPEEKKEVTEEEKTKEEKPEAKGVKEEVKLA

As to `CC(C)[C@@H]1NC(=O)[C@]2(C)CSC(=N2)c2csc(n2)CNC(=O)C[C@@H](/C=C/CCSCc2ccccc2O)OC1=O`, the inhibition in [1] was found to be 50%; in [6], 30%. Besides, the inhibition entry in test [2] and in [7] was “Active” each time. Further, the inhibition result in [3] and in [5] was “inactive” each time. Besides, the “growth inhibition (GI)” value in the test with HCT-116 [4] is “Active”.
On to `CC(C)[C@@H]1NC(=O)[C@]2(C)CSC(=N2)c2csc(n2)CNC(=O)C[C@@H](/C=C/CCSCc2ccccn2)OC1=O`, for which the inhibition in [1] worked out at 50%; in test [6] it was 80%. Besides, the inhibition entry in test [2], in test [7] and in test [8] was “Active” throughout. Besides, the inhibition entry in [3] and in test [5] was “inactive” each time. It took 1000 nM to inhibit growth in the test with HCT-116 [9] by half (GI50).
Regarding `CCCCCCCC(=O)SCC/C=C/[C@@H]1CC(=O)NCc2nc(cs2)C2=N[C@@](C)(CS2)C(=O)N[C@@H](C(C)C)C(=O)O1` [LARGAZOLE], the inhibition in test [1] was 50%. The inhibition entry in [2], in [6], in test [10] and in test [7] was “Active” in each case. Besides, the inhibition result in [3] and in test [5] was “inactive” in each case. In the test on HCT-116 [9], halving of growth (GI50) required 10 nM.
Consider `CC(C)[C@@H]1NC(=O)[C@]2(C)CSC(=N2)c2csc(n2)CNC(=O)C[C@@H](/C=C/CCSCc2cccs2)OC1=O`, for which the figures for the inhibition in [1] and in test [6] were 50% and 80%, respectively. Also, the inhibition result in test [2], in test [7] and in [8] was “Active” in each case. For the same compound, the inhibition entry in [3] and in test [5] was “inactive” in each case. Also, the “growth inhibition (GI)” value in the test with HCT-116 [4] is “Active”.
